Screening data as filed in PubChem.
TAAR1 antagonist: antagonists of human TAAR1. CHO RD-HGA16 TAAR1, Fluo-8 calcium fluorescence, antagonist. inhibition, % at 3 µM. 360,000 tested, 1.5% active;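 active = inhibition above a per-plate cutoff, the mean inhibition of test compounds on that plate plus 3 SD, cut at about 49% in these data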;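 note: 0% = DMSO plus EC80 beta-PEA response and 100% = DMSO alone without agonist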
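Test system: hTAAR1-expressing CHO RD-HGA16 cells, Gα16-coupled; Probe or stimulus: EC80 β-phenethylamine stimulus; Compound dosing: single nominal final test compound concentration of 3 µM; Timing: 140 s kinetic read after compound, 140 s after agonist; Signal: Fluo-8 calcium-sensitive fluorescence; Measure: % inhibition of agonist calcium response; Controls: DMSO and EC80 PEA controls.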
OX1R antag-1: blocks the human orexin 1 receptor | O43613 | OX1R-expressing cells, FRET antagonist read-out | inhibition, % at 6.6 µM | 330,000 tested, 1.8% active | AID 485270; in the data active = inhibition mostly above about 38%, no sharp cut-off; inactive = mostly below about 40%;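 note: 0% = agonist challenge alone and 100% = reference antagonist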
Target sequence (O43613 whole entry, looked up): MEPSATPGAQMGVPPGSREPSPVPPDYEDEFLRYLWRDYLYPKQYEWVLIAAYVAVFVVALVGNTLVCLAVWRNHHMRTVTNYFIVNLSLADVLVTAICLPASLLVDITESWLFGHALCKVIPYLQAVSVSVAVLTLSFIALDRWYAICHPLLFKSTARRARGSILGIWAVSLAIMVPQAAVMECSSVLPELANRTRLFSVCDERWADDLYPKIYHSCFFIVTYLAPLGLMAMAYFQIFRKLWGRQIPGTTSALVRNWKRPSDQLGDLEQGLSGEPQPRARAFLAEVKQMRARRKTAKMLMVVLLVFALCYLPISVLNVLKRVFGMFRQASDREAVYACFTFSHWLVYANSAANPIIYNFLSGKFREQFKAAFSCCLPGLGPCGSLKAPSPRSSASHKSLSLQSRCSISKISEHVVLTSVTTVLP
NTR1 ag: NTR1 (human) agonism | P30989 | NTR1-U2OS beta-arrestin-GFP spot imaging, agonist mode | activation, % at 20 µM | 330,000 tested, 0.17% active | AID 493036;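 active = activation at or above 40% of the spot to cytoplasm intensity ratio, with at least 20 cells analyzed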;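 note: 0% = DMSO without peptide and 100% = 100 nM NTR1 peptide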
TAAR1 agonist: agonists of human TAAR1; CHO RD-HGA16 TAAR1, Fluo-8 calcium fluorescence; vehicle wells 0%, saturating PEA agonist 100%; Q96RJ0; activation, % at 3 µM; 360,000 tested, 0.99% active;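 active = activation above the mean activation of all test compounds in the run plus 3 SD, cut at about 38% in these data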
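Repeats: no replicates (n 1) | Material: CHO-derived RD-HGA16 cells with stable Gα16 and human TAAR1 | Technique: Kinetic Fluo-8 calcium fluorescence | Schedule: 17-24 h seeding, 75 min 37 °C dye, 30 min RT | Evaluation: % activation from peak over basal fluorescence ratio, DMSO-to-PEA scaled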
OX1R antag-2: antagonists of human orexin 1 receptor; CHO/OX1R cells, Fluo-8 calcium fluorescence, orexin A; inhibition, % at 5 µM; 330,000 tested, 0.43% active;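 active = inhibition above its plate's threshold, mean inhibition of all tested compounds on the plate plus 3 SD, cut at about 37% in these data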;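 note: 0% = orexin A challenge wells and 100% = SB-334867-A antagonist wells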
CHO parental Ca: counter-screen for OX1R antagonists: effect in parental CHO cells; parental CHO-K1, ATP-induced calcium, Fluo-8 fluorescence; inhibition, % at 5.6 µM; 330,000 tested, 0.63% active;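 active = inhibition above that plate's mean sample inhibition plus 3 SD, cut at about 26% in these data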;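 note: 0% = ATP-challenged DMSO wells and 100% = DMSO wells without ATP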
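Material – parental CHO cells · Reagent – ATP stimulus · Compound – single nominal dose of 5.6 µM per compound · Detection – Fluo-8 fluorescence · Read-out basis – percent inhibition of calcium signal · Controls – ATP-challenged DMSO wells low, unchallenged DMSO wells high · Repeats – no replicates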
TAAR1 ag confirm: human TAAR1 agonism, confirmed; shares compounds with TAAR1 agonist; CHO RD-HGA16 TAAR1, Fluo-8 calcium fluorescence; scaled: DMSO 0%, maximal phenethylamine 100%; activation, % at 3 µM; 2,400 tested, 82% active; AID 651783;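 active = activation above a cutoff set at the run's mean compound activation plus 3 SD, cut at about 39% in these data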
Ga16 ag counter: nonselective agonist in parental cells, TAAR1 agonist counter-screen; CHO-Ga16 parental, Fluo-8 calcium fluorescence; normalized to maximal ATP response, DMSO zero; activation, % at 3 µM; shares compounds with TAAR1 agonist; 2,400 tested, 50% active;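 active = activation above the run cutoff, the mean activation over all tested wells plus 3 SD, cut at about 12% in these data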;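 note: 0% = DMSO wells and 100% = maximal ATP response on the peak over basal ratio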
TAAR1 desens: human TAAR1 agonist that also desensitizes the receptor; AID 651951; shares compounds with TAAR1 agonist; CHO RD-HGA16 hTAAR1, Fluo-8 calcium, beta-PEA response inhibition; inhibition, % at 3 µM; 2,400 tested, 46% active;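 active = inhibition above the run cutoff, the mean inhibition of all test compounds plus 3 SD, cut at about 49% in these data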;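 note: beta-PEA stimulus applied at its EC80; loss of beta-PEA calcium signal after compound pretreatment read as receptor desensitization; 0% = DMSO with beta-PEA at EC80 and 100% = DMSO alone without agonist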
Ga16 nonsel ant: nonselective Ga16 antagonism, counter-screen; shares compounds with TAAR1 agonist; CHO-Ga16 ATP-induced calcium, Fluo-8 fluorescence; inhibition, % at 3 µM; 2,400 tested, 39% active; AID 651952;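 active = inhibition above the plate's mean compound inhibition plus 3 SD, computed per plate, cut at about 22% in these data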;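 note: 0% = EC80 ATP with DMSO and 100% = DMSO wells without ATP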
Starred values were filed as active, the others as inactive; x = not tested or not shown. In the library only some 4% were active in any assay of this set; here they are far more common.

SMILES	TAAR1 antagonist	OX1R antag-1	NTR1 ag	TAAR1 agonist	OX1R antag-2	CHO parental Ca	TAAR1 ag confirm	Ga16 ag counter	TAAR1 desens	Ga16 nonsel ant
COC(=O)c1ccccc1NC(=O)COC(=O)c1ccccc1N=Nc1ccc(N(C)C)cc1	-8	31	5	6	-18	-20	x	x	x	x
C/C(=N\NC(=O)c1nnn(-c2nonc2N)c1-c1ccc2c(c1)OCO2)c1cccs1	96*	-2	9	144*	4	-2	127*	101*	91*	61*
CC(=O)NNC(=S)NC(=O)C(c1ccccc1)c1ccccc1	19	13	0	49*	-18	-16	28	20*	27	25*
O=c1c2ccccc2nnn1CSc1ccccc1F	45	17	3	60*	-17	-10	6	2	3	12
Cc1ccc(-c2csc(NC(=O)C3CCN(S(=O)(=O)c4cccs4)CC3)n2)cc1	1	15	2	1	6	22	x	x	x	x
CCc1sc(C(=O)Nc2cccnc2)cc1Br	22	37	1	65*	-11	-19	48*	33*	16	11
Cc1nnc(NC(=O)CSc2nc3ccccc3o2)s1	2	-5	0	8	-15	2	x	x	x	x
CC(=O)c1c(C)[nH]c(C(=O)COC(=O)CN2C(=O)C3CCCCC3C2=O)c1C (stereo unspecified)	2	3	0	13	-1	-6	x	x	x	x
CCCCS(=O)(=O)N1CCCc2nc(C)c(C)cc21	-25	x	x	6	x	x	x	x	x	x
CN(C)S(=O)(=O)c1cccc(-n2sc3ccccc3c2=O)c1	38	4	-2	64*	-1	1	50*	34*	17	22*
O=C(O)C1=C(C(=O)N2CCN(C(=O)c3ccco3)CC2)CCCC1	13	3	3	43*	8	0	52*	2	16	6
O=C(O)c1ccc(-c2nc(-c3ccccc3Cl)cs2)cc1	11	-3	-1	49*	2	4	18	19*	21	14
CCN(CC)C(=O)CSc1nnc2c3ccccc3n(C)c2n1	-8	26	-1	3	-15	-7	x	x	x	x
CCC(=O)N(CC)c1nc(-c2cc(OC)ccc2OC)cs1	43	15	3	50*	-27	-18	45*	35*	39	26*
CCc1ccc(NC(=O)C2CCCN(S(=O)(=O)c3ccc4c(c3)CC(C)N4C(C)=O)C2)cc1 (stereo unspecified)	-13	15	4	2	-30	-13	x	x	x	x
CCOc1cccc(-c2c(C(=O)N/N=C/c3ccc(Br)cc3)nnn2-c2nonc2N)c1	37	1	21	102*	-17	-11	97*	82*	58*	48*
COc1ccc(CN2CC(=O)N(c3ccccc3OC)C2=S)cc1OC	23	17	1	12	5	-18	x	x	x	x
CCCCN(C)C(=O)c1ccc(Nc2nc(C(N)Cc3ccccc3)cs2)nc1 (stereo unspecified)	24	x	x	49*	x	x	73*	16*	54*	32*
COCCn1nnnc1C(c1ccc(O)c(OC)c1)N1CCc2ccccc2C1 (stereo unspecified)	84*	7	0	86*	-17	-8	103*	1	97*	9
O=C(Cn1nnc2ccccc2c1=O)NCCc1ccc(Cl)cc1Cl	45	11	-1	54*	-13	-12	6	1	2	9
O=S(=O)(/N=C(/Nc1ccccn1)c1ccccc1)c1ccc(F)cc1	-13	9	1	6	-18	-2	x	x	x	x
COc1ccc(S(=O)(=O)N2CCN(c3ncccn3)CC2)cc1[N+](=O)[O-]	27	6	0	94*	-20	6	9	7	1	5
CC(Oc1ccc(C(=O)c2ccccc2)cc1)C(=O)Nc1ccc(S(N)(=O)=O)cc1 (stereo unspecified)	29	5	2	74*	24	15	61*	31*	47	36*
O=C(NCCc1ccccc1)c1ccc(-c2ccccc2Cl)o1	21	28	-1	51*	-16	-13	16	19*	81*	15
CN(c1cccnc1)c1ccc(NC(=O)Cc2cn(Cc3ccccc3)c3ccccc23)cc1Br	5	x	x	0	x	x	x	x	x	x
SMILES	TAAR1 antagonist	OX1R antag-1	NTR1 ag	TAAR1 agonist	OX1R antag-2	CHO parental Ca	TAAR1 ag confirm	Ga16 ag counter	TAAR1 desens	Ga16 nonsel ant
CCSC1=NSC2=NC(=O)/C(=C\c3coc4ccccc4c3=O)C(=N)N12	108*	44	x	252*	54*	59*	204*	279*	103*	99*
CCCCN1C(=O)C2(OCCCO2)c2cccc(C)c21	-14	21	2	9	-17	-7	x	x	x	x
Cc1cc(=O)[nH]c(Nc2cccc(F)c2)n1	10	8	1	51*	5	24	81*	2	41	5
CC(C)(C)c1ccc(C(=O)Nc2cccnc2)cc1	-9	9	1	1	5	10	x	x	x	x
Cc1nc2ccc(NC(=O)C3CCN(S(=O)(=O)c4cccs4)CC3)cc2s1	-5	16	1	41*	-16	-6	8	12*	12	13
Clc1ccc(CNC2CCN(Cc3ccccc3)CC2)cc1	-2	11	0	1	-27	-4	x	x	x	x
CCOC(=O)C(NCCc1ccccc1F)(NC(=O)CC)C(F)(F)F (stereo unspecified)	x	10	-1	x	7	-9	x	6	x	8
O=C(CSc1nc2ccccc2c(=O)n1Cc1ccco1)NCc1ccccc1	0	4	5	-3	-11	-5	x	x	x	x
C(=NOCCc1ccccc1)c1cccnc1	x	x	x	x	x	x	x	0	x	6
